Test results taken from paper PMC7114262 (Antiviral Research, 2005).

Experiments:
[1] = Cytotoxicity, tetrazolium dye assay, static HEL monolayers; type: cell-based, human; conditions: human, static (confluent, serum-starved) HEL fibroblast monolayers
Summary of the method: (§1)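 Confluent HEL fibroblasts serum-starved 48 h, then exposed to a range of compound concentrations without virus or methylcellulose. After 72 h, viability read by tetrazolium colorimetric dye at 470 nm, as a percentage of DMSO-matched control wells. CC50 obtained by linear regression of percent inhibition against concentration, reported as mean ± standard deviation of quadruplicate experiments.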

[2] = Cytotoxicity, tetrazolium dye assay, growing HEL monolayers; type: cell-based; conditions: human, growing HEL fibroblast monolayers
Summary of the method: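 Cytotoxicity in growing HEL fibroblasts: cells not serum-starved, about 10% confluent when compound was added. Viability read by tetrazolium colorimetric dye after 72 h of exposure, as absorbance at 470 nm relative to DMSO-matched control wells. CC50 obtained by linear regression of percent inhibition versus concentration, reported as mean ± standard deviation of quadruplicate experiments.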

[3] = system: HCMV DNA; assay: HCMV DNA assay; type: cell-based, human cytomegalovirus
Summary of the method: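 Confluent HEL cells serum-starved 48 h, then infected with HCMV at 2–5 pfu/cell with or without compound; 50 μM ganciclovir served as control. At 72 hpi, wells were frozen in PBS at −80 °C and thawed. DNA was denatured in NaOH/NaCl, neutralized with Tris pH 7.0, and baked onto nitrocellulose. Serial dilutions were probed 14 h at 42 °C with 32P nick-translated Towne genomic DNA and read by autoradiography; four independent experiments.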

[4] = system: HCMV DNA; assay: Reversibility of antiviral effect after drug removal; type: cell-based, human cytomegalovirus; conditions: drug removed at 72 hpi; 20 μM baicalein, 50 μM genistein
Summary of the method: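 HEL cells infected with HCMV in presence of compound (20 or 50 μM) for 72 h. Medium then replaced with drug-free medium and replication allowed for a further 72 h. Viral DNA measured at 24 h intervals by 32P-probe dot blot hybridization; experiment reproduced twice.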

[5] = system: NF-κB; assay: EMSA of HCMV-mediated NF-κB activation; type: cell-based, human; conditions: 24 hpi; 20 μM baicalein, 50 μM genistein
[6] = system: HCMV proteins (IE1-72, IE2-86, UL84, UL94); assay: Western blot / immunoprecipitation of HCMV proteins in infected HEL cells; type: cell-based, human cytomegalovirus
[7] = system: cdk2, cyclin E, p53, and PCNA; assay: Immunoblot of HCMV-induced cell cycle regulatory proteins; type: cell-based, human; conditions: 24 hpi; 50 μM ganciclovir, 20 μM baicalein, 50 μM genistein
Summary of the method: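 Confluent, serum-starved HEL cells given compound (20 or 50 μM final; 50 μM ganciclovir control) from 1 h before and throughout HCMV infection. Harvested at 24 hpi in SDS sample buffer and run on 8–10% SDS-PAGE. Immunoblotted for cdk2, cyclin E, p53 and PCNA (milk block, primary overnight at 4 °C, HRP secondary, ECL). Bands quantified by densitometry of scanned films.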

[8] = system: Static HEL fibroblasts; assay: Cytotoxicity, tetrazolium dye assay, static HEL monolayers; type: cell-based, human; conditions: 20 μM (5.4 μg/ml) baicalein, 50 μM (13.5 μg/ml) genistein
Summary of the method: as §1

[9] = system: HCMV tegument protein pp65; assay: HCMV nuclear translocation, pp65 fluorescence microscopy; type: cell-based, human cytomegalovirus; conditions: 6 hpi; 20 μM baicalein, 50 μM genistein
Summary of the method: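 Confluent HEL fibroblasts on chamber slides, serum-starved overnight and chilled on ice. Ice-cold compound-containing or plain DMEM added 10 min before infection with HCMV at 2–5 pfu/cell ± compound: 1 h at 4 °C, then 1 h at 37 °C. Cells washed and kept 5 h at 37 °C ± compound. Methanol-fixed at −20 °C, stained with anti-pp65 (1:1000), fluorescein secondary (1:500) and DAPI; nuclear pp65 examined at 6 hpi.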

[10] = biological target: EGFR (Homo sapiens, UniProt P00533); assay: HCMV-mediated EGFR tyrosine phosphorylation; type: cell-based; conditions: shortly after infection; 20 μM baicalein, 50 μM genistein
[11] = persons on a high soy diet, estimated; ref Adlercreutz et al., 1993; cited from earlier work
[12] = system: HCMV; conditions: ≤12 μM genistein, IE1-72 protein levels at 24 hpi; ref Slobbe-van Drunen et al., 1997; cited from earlier work

EGFR, sequence (P00533 25-1210): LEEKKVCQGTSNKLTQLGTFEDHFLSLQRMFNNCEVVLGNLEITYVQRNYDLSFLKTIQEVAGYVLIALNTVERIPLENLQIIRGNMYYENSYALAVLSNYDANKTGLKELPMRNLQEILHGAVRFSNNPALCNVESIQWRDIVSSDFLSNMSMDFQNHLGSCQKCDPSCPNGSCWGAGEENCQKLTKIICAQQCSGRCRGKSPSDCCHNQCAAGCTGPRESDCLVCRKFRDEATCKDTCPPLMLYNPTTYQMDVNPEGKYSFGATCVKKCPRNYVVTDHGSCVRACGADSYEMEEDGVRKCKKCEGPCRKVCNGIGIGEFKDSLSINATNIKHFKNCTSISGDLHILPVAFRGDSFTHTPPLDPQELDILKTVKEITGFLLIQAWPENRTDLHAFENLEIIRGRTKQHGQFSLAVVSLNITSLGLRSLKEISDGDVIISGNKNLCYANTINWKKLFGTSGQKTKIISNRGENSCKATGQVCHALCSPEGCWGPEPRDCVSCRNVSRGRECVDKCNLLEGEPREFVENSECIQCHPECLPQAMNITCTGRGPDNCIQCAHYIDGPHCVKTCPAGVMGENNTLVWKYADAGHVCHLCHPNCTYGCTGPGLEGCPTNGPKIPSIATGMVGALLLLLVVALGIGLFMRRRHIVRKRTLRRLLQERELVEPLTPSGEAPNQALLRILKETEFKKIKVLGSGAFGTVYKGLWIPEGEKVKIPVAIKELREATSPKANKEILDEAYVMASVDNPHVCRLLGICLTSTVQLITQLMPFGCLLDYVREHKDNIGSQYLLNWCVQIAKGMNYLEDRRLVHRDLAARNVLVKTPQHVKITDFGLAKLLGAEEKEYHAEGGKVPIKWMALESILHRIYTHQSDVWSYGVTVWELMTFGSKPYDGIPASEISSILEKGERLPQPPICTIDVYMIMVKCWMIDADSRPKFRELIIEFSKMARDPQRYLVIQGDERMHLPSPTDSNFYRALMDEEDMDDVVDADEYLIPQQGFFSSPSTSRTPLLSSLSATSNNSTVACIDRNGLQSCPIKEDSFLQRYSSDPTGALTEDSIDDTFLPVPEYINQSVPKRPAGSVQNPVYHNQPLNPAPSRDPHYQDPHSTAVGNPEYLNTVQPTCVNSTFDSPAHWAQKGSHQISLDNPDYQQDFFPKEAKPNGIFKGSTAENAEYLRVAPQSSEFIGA

With `O=c1cc(-c2ccc(O)cc2)oc2cc(O)cc(O)c12` [Apigenin] the CC50 at 72 h [1] was over 100 µM and the CC50 at 72 h [2] was over 100 µM.

For `O=c1cc(-c2ccccc2)oc2cc(O)c(O)c(O)c12` [Baicalein], the “HCMV DNA level” value ([3]; 20 μM baicalein, 72 hpi) was “reduced to nearly background levels”, the “Reversibility of antiviral effects” value [4] was “poorly reversible” and the “HCMV induction of NF-κB” value [5] was “absent”. The “Levels of all three kinetic classes of HCMV proteins” value ([6]; 20 μM baicalein, immunoblot 24, 48, 72 hpi) was “reduced to nearly background levels”, the “HCMV-mediated increases in steady-state levels of cdk2, cyclin E, p53, and PCNA” value (“HCMV-mediated increases” below) [7] was “inhibited” and the CC50 at 72 h [1] was over 100 µM. For the same molecule, the “Cytotoxicity in cell culture at concentration used for mechanism studies” value [8] was “did not display obvious cytotoxicity”, the “Nuclear accumulation of pp65” value [9] was “blocked” and the CC50 at 72 h [2] was over 100 µM. The “HCMV-induced EGFR phosphorylation” value [10] was “reduced to background levels”.

With `O=C(O)[C@H]1O[C@@H](Oc2cc3oc(-c4ccccc4)cc(=O)c3c(O)c2O)[C@H](O)[C@@H](O)[C@@H]1O` [Baicalin] the CC50 at 72 h [1] was over 400 µM and the CC50 at 72 h [2] was over 400 µM.

Molecule `O=c1c(-c2ccc(O)cc2)coc2cc(O)ccc12` [Daidzein] has a CC50 at 72 h [1] of over 200 µM and a CC50 at 72 h [2] of over 200 µM.

Work on `O=c1c(O)c(-c2ccccc2)oc2cc(O)cc(O)c12` [Galangin] yielded a CC50 at 72 h [1] of over 400 µM and a CC50 at 72 h [2] of over 400 µM.

For `Nc1nc(O)c2ncn(COC(CO)CO)c2n1` [Ganciclovir], the “HCMV-mediated increases” value [7] was “not affected”.

With `O=c1c(-c2ccc(O)cc2)coc2cc(O)cc(O)c12` [Genistein] the inhibition at 50 µM ([3]; Human betaherpesvirus 5, read-out: Inhibition of HCMV DNA replication) was about 95%, the “Reversibility of antiviral effects” value [4] was “fully” and the “HCMV induction of NF-κB” value [5] was “absent”. The IE1-72 level ([6]; 50 μM genistein, 24 hpi) was “slightly lower levels”, the “Reduction of IE2-86 levels” value ([6]; 50 μM genistein, 24 hpi) was at most 65% and the “UL84 and UL94 protein levels” value ([6]; 50 μM genistein, 48 and 72 hpi respectively) was “nearly background levels”. The “HCMV-mediated increases” value [7] was “inhibited”, the Steady-state serum levels [11] was 1 to 5 µM and the CC50 at 72 h [1] was over 200 µM. The “Cytotoxicity in cell culture at concentration used for mechanism studies” value [8] was “did not display obvious cytotoxicity”, the “Inhibition of HCMV replication” value [12] was “did not inhibit” and the CC50 at 72 h [2] was 124 ± 52 µM.

Molecule `O=c1cc(-c2ccc(O)c(O)c2)oc2cc(O)cc(O)c12` [Luteolin] has a CC50 at 72 h [1] of over 200 µM and a CC50 at 72 h [2] of 62 ± 10 µM.

`O=C1C[C@@H](c2ccc(O)cc2)Oc2cc(O)cc(O)c21` [Naringenin] gave a CC50 at 72 h [1] of over 100 µM and a CC50 at 72 h [2] of over 100 µM.

In the case of `O=c1c(O)c(-c2ccc(O)c(O)c2)oc2cc(O)cc(O)c12` [Quercetin], the CC50 at 72 h [1] is reported as over 400 µM and the CC50 at 72 h [2] is reported as over 400 µM.
